According to ChEMBL document CHEMBL1144184, “Preparation and biological evaluation of 5-substituted retinoic acids” (2008):
Calls of active or inactive are those of the source. The rule behind the calls is not given here.

Key:
HL-60 [1] = experiment: Cell cycle arrest in human HL-60 cells assessed as accumulation at G0/G1 phase at 10 pM to 1 uM by FACS; format: functional, cell-based
Method in brief: (§1)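 HL-60 cells (RPMI-1640, 10% dextran-coated charcoal-treated FCS, kanamycin; S-phase synchronized twice with 2.5 mM thymidine) seeded 10⁵ cells/well and exposed to retinoids for 3 days at 37 °C, 5% CO₂. Cells permeabilized with 0.2% Triton-X plus RNase (37 °C, 1 h), stained with propidium iodide (4 °C, 20 min), and cell cycle phases quantified by flow cytometry (488 nm argon laser).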

HL-60 [2] = experiment: Antiproliferative activity against human HL-60 cells assessed as cell cycle distribution at 0.0001 uM to 1 uM after 3 days by FACS relative to ATRA; format: functional; method in brief: as §1
HL-60 [3] = experiment: Induction of human HL-60 cell differentiation assessed as cell surface CD11b antigen expression measured as mean fluorescence index at 0.0001 uM to 1 uM after 3 days by FACS relative to ATRA; format: functional
Method in brief: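 Thymidine-synchronized HL-60 cells, 10⁵ cells/well, cultured 3 days with retinoids (10^-10–10^-6 M) in RPMI-1640. CD11b surface expression quantified by flow cytometry (excitation 490 nm, emission 520 nm), 10⁴ cells counted per treatment. Readout is mean fluorescence index (% fluorescent cells × mean intensity), normalized to ATRA values.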

[4] = target: T1, Retinoic acid receptor beta (Homo sapiens) (UniProt P10826); experiment: Increase in transcriptional activity of human RARbeta receptor expressed in human MG63 cells co-transfected with pGL3-RARE at 1 uM by luciferase reporter gene assay relative to ATRA; format: cell-based; settings: MG-63, in the assay text read “relative to control” for “relative to ATRA”
T1 sequence (whole entry): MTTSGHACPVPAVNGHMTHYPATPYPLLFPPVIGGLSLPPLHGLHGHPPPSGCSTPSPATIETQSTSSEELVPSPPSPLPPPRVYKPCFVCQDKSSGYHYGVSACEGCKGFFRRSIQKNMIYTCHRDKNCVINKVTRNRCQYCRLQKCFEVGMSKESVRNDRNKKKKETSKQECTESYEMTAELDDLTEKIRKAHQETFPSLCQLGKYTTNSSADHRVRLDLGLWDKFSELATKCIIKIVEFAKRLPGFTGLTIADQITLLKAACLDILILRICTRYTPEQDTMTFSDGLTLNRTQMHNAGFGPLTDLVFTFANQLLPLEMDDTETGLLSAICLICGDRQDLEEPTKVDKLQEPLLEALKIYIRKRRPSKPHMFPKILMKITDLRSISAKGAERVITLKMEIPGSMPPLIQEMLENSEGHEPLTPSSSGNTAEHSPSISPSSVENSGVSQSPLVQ
Method in brief: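 MG-63 osteosarcoma cells in DMEM with 10% charcoal-stripped FCS were seeded 2 × 10⁵/well the day before transfection. Cotransfected (Tfx-50) with human RARβ promoter–RARE3-SV40-luciferase reporter and pRL-CMV control. Retinoids applied for 2 days at 10^-6 M. Firefly luciferase normalized to Sea Pansy luciferase, expressed as fold induction over control. At least three repeats, mean ± SE.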

HL-60 [5] = experiment: Induction of apoptosis in human HL-60 cells assessed as DNA fragmentation by agarose gel electrophoresis; format: functional, cell-based
Method in brief: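 HL-60 cells exposed to increasing retinoid concentrations. DNA isolated from each culture, run on a 2% agarose gel, stained with ethidium bromide and viewed under UV. Laddering scored as positive or negative.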

Activity [4] | SMILES | Activity (HL-60 [1]) | Activity (HL-60 [2]) | Activity (HL-60 [3]) | Activity (HL-60 [5])
Active | CC(/C=C/C1=C(CC(C)C)CCCC1(C)C)=C\C=C\C(C)=C\C(=O)O | Active | 35 | 310 | inactive
– | CCCCC1=C(/C=C/C(C)=C\C=C\C(C)=C\C(=O)O)C(C)(C)CCC1 | – | 14 | 9 | inactive
– | CC(=C/C=C/C(C)=C/C(=O)O)/C=C/C1=C(CC(C)C)CCCC1(C)C | – | 16 | 10 | inactive
– | CC(=C/C=C/C(C)=C/C(=O)O)/C=C/C1=C(Cc2ccccc2)CCCC1(C)C | – | 11 | 6 | inactive
Active | CC(/C=C/C1=C(Cc2ccc3ccccc3c2)CCCC1(C)C)=C\C=C\C(C)=C\C(=O)O | Active | <0.81 | <0.22 | inactive
– | CC(=C/C=C/C(C)=C/C(=O)O)/C=C/C1=C(Cc2ccc3ccccc3c2)CCCC1(C)C | – | <0.81 | <0.22 | inactive
Active | CCCCC1=C(/C=C/C(C)=C/C=C/C(C)=C/C(=O)O)C(C)(C)CCC1 | Active | 193 | 129 | inactive
Active | CC(/C=C/C1=C(Cc2ccccc2)CCCC1(C)C)=C\C=C\C(C)=C\C(=O)O | Active | 2 | 2 | inactive
